pIC50: −log10 of the molar value.
Assays:
[1] = molecular target: T1, Cathepsin B-like cysteine protease (Trypanosoma brucei, UniProt Q6R7Z5); assay: Inhibition of Trypanosoma brucei cathepsin B-like cysteine protease
T1 sequence (Q6R7Z5 whole entry): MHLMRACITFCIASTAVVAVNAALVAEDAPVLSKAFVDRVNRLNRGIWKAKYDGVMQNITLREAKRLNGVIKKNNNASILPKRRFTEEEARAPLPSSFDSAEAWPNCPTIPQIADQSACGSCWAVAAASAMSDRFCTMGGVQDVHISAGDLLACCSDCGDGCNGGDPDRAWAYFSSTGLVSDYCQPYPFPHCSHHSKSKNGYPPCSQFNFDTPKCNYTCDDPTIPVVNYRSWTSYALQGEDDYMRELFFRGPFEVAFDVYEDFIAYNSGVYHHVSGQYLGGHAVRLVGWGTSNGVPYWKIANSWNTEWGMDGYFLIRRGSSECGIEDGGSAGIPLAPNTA
In short: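 Recombinant TbcatB zymogen expressed in Pichia pastoris, purified by HIC and anion exchange, titrated with CA074; 35 nM final. Inhibitor preincubated 20 min at room temperature, then Z-Phe-Arg-AMC (10 µM final). Initial rate from fluorescence (ex 350/em 460 nm) over 10 min. Triplicate. Sigmoidal IC50 fit.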

Procathepsin L = Procathepsin L (Homo sapiens, UniProt P07711); assay: Inhibition of human liver cathepsin L
Sequence of Procathepsin L (P07711 whole entry): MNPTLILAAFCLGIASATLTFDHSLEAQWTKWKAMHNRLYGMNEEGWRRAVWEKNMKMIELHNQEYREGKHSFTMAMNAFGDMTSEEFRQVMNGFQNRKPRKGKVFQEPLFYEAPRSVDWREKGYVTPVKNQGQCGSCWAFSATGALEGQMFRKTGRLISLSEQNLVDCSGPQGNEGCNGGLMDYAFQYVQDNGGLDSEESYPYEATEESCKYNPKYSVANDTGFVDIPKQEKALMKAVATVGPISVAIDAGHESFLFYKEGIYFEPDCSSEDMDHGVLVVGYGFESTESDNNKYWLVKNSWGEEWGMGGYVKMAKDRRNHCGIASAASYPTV
In short: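 Inhibitor preincubated 20 min at room temperature before Z-Phe-Arg-AMC (10 µM final). Initial rate from fluorescence (ex 350/em 460 nm) over 10 min. Quadruplicate. Sigmoidal IC50 fit.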

Trypanosoma brucei = assay: Antitrypanosomal activity against Trypanosoma brucei; format: functional, organism-based
In short: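 Culture-adapted bloodstream T. brucei grown in HMI-9 with pen/strep, 10% heat-inactivated FBS and 10% Serum Plus at 37 °C, 5% CO2, diluted to 1 × 10^4 cells/mL. Inhibitor added from DMSO, 48 h at 37 °C, then 1 h room-temperature equilibration. Cell Titer Glo luminescence read after 8 min. Quadruplicate. IC50 by curve fitting. Values shift up to 10-fold with FBS lot.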

Cathepsin B = Cathepsin B (Homo sapiens, UniProt P07858); assay: Inhibition of human liver cathepsin B
In short: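 Human liver enzyme at 0.56 ng/mL final in sodium acetate pH 5.5 buffer with 4 mM DTT, 0.01% Triton X-100, 0.5 mM EDTA. 20 min room-temperature preincubation with inhibitor, then Z-Arg-Arg-AMC (10 µM final). Quadruplicate. Sigmoidal IC50 fit.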

Cc1cccc(CNc2nc(C#N)nc3c2ncn3Cc2ccccc2)c1 showed a pIC50 [1] of 5.48, a pIC50 (Procathepsin L) of 4.98 and a pIC50 (Trypanosoma brucei) of 6.32. The pIC50 (Cathepsin B) was < 4.52.
With COCCCn1cnc2c(NCc3ccc(Cl)c(Cl)c3)nc(C#N)nc21 the pIC50 [1] was 5.60, the pIC50 (Procathepsin L) was 6.11 and the pIC50 (Trypanosoma brucei) was 6.82. The pIC50 (Cathepsin B) was < 4.52.

Reference: ChEMBL document CHEMBL1140721, “Development of potent purine-derived nitrile inhibitors of the trypanosomal protease TbcatB” (J Med Chem, 2008)
